Data set [1] has as its target T1, Fatty-acid amide hydrolase 1 (Homo sapiens) (UniProt O00519).
T1 sequence (whole entry): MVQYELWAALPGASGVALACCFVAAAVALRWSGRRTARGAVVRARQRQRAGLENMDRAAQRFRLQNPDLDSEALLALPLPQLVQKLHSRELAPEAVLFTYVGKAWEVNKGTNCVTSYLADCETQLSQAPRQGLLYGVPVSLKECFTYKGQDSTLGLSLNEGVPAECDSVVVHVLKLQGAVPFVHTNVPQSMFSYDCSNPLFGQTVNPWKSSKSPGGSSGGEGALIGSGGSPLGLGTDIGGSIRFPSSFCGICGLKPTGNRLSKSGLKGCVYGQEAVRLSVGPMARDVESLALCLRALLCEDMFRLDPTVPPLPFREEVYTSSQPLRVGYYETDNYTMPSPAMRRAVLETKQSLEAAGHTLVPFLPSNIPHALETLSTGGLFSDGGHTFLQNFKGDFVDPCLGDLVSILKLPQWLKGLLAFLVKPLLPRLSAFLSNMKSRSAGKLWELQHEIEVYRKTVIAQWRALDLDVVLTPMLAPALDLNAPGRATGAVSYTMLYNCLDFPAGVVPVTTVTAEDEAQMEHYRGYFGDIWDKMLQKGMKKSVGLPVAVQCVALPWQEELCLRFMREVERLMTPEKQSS
As to the kind of experiment: Inhibition of human recombinant MBP-tagged FAAH expressed in Escherichia coli cells at 1 uM using AAMCA as substrate incubated for 15 mins followed by substrate addition and measured after every 20 mins for 4 hrs by fluorescence based assay relative to control. In a few lines: (§1)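 Fluorescent FAAH assay with arachidonoyl 7-amino-4-methylcoumarin amide as substrate; compound tested at a single concentration of 1 µM; percent inhibition reported.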

In data set [2] the target is T2, Monoglyceride lipase (Homo sapiens, UniProt Q99685).
T2 sequence (Q99685 whole entry): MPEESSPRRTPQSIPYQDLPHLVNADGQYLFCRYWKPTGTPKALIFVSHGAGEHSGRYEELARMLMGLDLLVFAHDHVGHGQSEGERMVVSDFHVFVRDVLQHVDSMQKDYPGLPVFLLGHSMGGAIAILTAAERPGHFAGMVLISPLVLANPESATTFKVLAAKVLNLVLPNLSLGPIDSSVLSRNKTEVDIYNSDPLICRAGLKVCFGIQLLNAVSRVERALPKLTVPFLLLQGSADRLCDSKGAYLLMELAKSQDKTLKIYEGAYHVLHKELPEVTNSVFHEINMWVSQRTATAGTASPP
Put plainly: Inhibition of human recombinant His-tagged MGL expressed in Escherichia coli BL21 DE3 cells using AHMMCE as substrate preincubated with enzyme for 15 mins followed by substrate addition and measured after every 15 mins for 3 hrs by fluorescence based assay. In a few lines: (§2)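 Fluorescent enzyme assay in throughput format. Human recombinant FAAH or purified rat FAAH used arachidonoyl 7-amino-4-methylcoumarin amide as substrate; human recombinant MGL was run by a similar fluorometric procedure.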

Data set [3] is filed under the species Homo sapiens. Put plainly: Selectivity ratio of IC50 for human recombinant His-tagged MGL expressed in Escherichia coli BL21 DE3 cells to IC50 for human recombinant MBP-tagged FAAH expressed in Escherichia coli cells by fluorescence based assay.
In data set [4] the target is Cannabinoid receptor 1 (Rattus norvegicus) (UniProt P20272). As to the kind of experiment: Displacement of [3H]CP55940 from CB1 receptor in rat brain by competition-equilibrium binding analysis. The data set is classed as tissue-based. Put shortly:
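Rat brain membranes as CB1 source; competition-equilibrium binding against [3H]CP-55,940.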
In general terms: Displacement assays read how much labelled ligand stays bound in the presence of the test substance.
Target sequence in this assay (P20272 whole entry): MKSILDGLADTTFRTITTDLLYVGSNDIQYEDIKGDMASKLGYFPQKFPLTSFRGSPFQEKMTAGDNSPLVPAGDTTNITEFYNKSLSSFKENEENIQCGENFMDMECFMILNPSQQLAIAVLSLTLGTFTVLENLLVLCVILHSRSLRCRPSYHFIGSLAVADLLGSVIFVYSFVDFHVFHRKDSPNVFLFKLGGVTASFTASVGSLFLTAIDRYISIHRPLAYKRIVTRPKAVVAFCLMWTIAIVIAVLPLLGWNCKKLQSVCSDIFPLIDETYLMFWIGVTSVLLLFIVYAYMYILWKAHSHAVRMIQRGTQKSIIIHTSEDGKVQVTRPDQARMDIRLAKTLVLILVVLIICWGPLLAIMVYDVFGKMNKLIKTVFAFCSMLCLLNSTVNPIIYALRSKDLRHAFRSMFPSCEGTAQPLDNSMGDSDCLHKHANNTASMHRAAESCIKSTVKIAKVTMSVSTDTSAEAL

For data set [5], the target named is Cannabinoid receptor 2 (Homo sapiens) (UniProt P34972). Put plainly: Displacement of [3H]CP55940 from human CB2 receptor expressed in HEK293 cells by competition-equilibrium binding analysis. The data set is classed as cell-based. Put shortly:
(§3)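 HEK293 cell membranes expressing mouse or human CB2; competition-equilibrium binding against [3H]CP-55,940.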

In data set [6] the target is Cannabinoid receptor 2 (Mus musculus) (UniProt P47936). Put plainly: Displacement of [3H]CP55940 from mouse CB2 receptor expressed in HEK293 cells by competition-equilibrium binding analysis. The format is cell-based. In a few lines: as §3
Data set [7] addresses T3, Fatty-acid amide hydrolase 1 (Rattus norvegicus, UniProt P97612).
T3 sequence (P97612 whole entry): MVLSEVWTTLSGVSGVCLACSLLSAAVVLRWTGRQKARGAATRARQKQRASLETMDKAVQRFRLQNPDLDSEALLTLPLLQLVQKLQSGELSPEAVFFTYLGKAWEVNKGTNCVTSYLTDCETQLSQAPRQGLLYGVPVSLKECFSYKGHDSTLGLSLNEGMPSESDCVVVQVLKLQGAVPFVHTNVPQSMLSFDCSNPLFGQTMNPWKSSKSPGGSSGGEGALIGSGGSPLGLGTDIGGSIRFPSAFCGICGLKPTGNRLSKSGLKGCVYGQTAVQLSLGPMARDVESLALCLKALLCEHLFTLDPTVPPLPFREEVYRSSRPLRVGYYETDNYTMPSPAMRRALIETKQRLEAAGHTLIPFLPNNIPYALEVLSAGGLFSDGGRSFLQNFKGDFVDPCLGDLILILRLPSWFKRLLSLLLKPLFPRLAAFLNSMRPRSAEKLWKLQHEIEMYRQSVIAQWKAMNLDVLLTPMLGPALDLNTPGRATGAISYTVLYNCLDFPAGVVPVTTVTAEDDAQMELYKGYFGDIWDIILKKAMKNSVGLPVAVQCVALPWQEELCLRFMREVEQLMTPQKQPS
Put plainly: Inhibition of rat recombinant His/GST-tagged FAAH expressed in Escherichia coli cells using AAMCA as substrate incubated for 15 mins followed by substrate addition and measured after every 20 mins for 4 hrs by fluorescence based assay. In a few lines:
as §2

The nature of data set [8]: Selectivity ratio of IC50 for human full length ABHD6 expressed in Escherichia coli cells to IC50 for rat recombinant His/GST-tagged FAAH expressed in Escherichia coli cells by fluorescence based assay.
A short description of data set [9]: Selectivity ratio of IC50 for human recombinant His-tagged MGL expressed in Escherichia coli BL21 DE3 cells to IC50 for rat recombinant His/GST-tagged FAAH expressed in Escherichia coli cells by fluorescence based assay.
Data set [10] concerns the target Cannabinoid receptor 1 (Rattus norvegicus) (UniProt P20272). As to the kind of experiment: Displacement of [3H]CP55940 from CB1 receptor in rat brain by competition-equilibrium binding analysis.
Target sequence in this assay (P20272 whole entry, looked up): as the sequence (P20272 whole entry) above
For data set [11], the species on record is Homo sapiens. As to the kind of experiment: Selectivity ratio of IC50 for human full length ABHD6 expressed in Escherichia coli cells to IC50 for human recombinant MBP-tagged FAAH expressed in Escherichia coli cells by fluorescence based assay.
The target of data set [12] is T4, Fatty-acid amide hydrolase 1 (Rattus norvegicus) (UniProt P97612).
T4 sequence (whole entry): T3 sequence (P97612 whole entry)
As to the kind of experiment: Inhibition of rat recombinant His/GST-tagged FAAH expressed in Escherichia coli cells at 1 uM using AAMCA as substrate incubated for 15 mins followed by substrate addition and measured after every 20 mins for 4 hrs by fluorescence based assay relative to control. Put shortly:
as §1

Data set [13] is described as follows: Drug concentration in brain (unknown origin) at 2 mg/kg, iv measured after 15 mins. The data set is classed as ADME, organism-based. Conditions: read-out: Ct. In a few lines: (§4)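 Cassette pharmacokinetics: compounds given together at 2 mg/kg iv; brain and plasma levels (µg/mL) measured at 15 min.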
Data set [14] can be described thus: Stability in rat gastric fluid assessed as half life. The format is ADME, tissue-based, Gastric juice. Put shortly: (§5)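 Stability assessed as half-life in human, rat and mouse plasma and gastric fluid, and in human, rat and mouse liver microsomal preparations.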
Data set [15] can be described thus: Stability in rat plasma assessed as half life. The format is ADME, cell-free. Put shortly:
as §5

Data set [16] is described as follows: Stability in mouse gastric fluid assessed as half life. The data set is classed as ADME, tissue-based, Gastric juice. In a few lines:
as §5

Data set [17] can be described thus: Stability in mouse plasma assessed as half life. The data set is classed as ADME, cell-free. Put shortly: as §5
A short description of data set [18]: Stability in human gastric fluid assessed as half life. The data set is classed as ADME, tissue-based, Gastric juice. In a few lines:
as §5

A short description of data set [19]: Stability in human liver microsomes assessed as half life. The data set is classed as ADME, Microsome. In a few lines: as §5
Data set [20] is described as follows: Stability in mouse liver microsomes assessed as half life. The format is ADME, Microsome. Put shortly:
as §5
In general terms: Microsomes from liver hold many membrane-bound enzymes, among them those of drug oxidation.

Data set [21] is described as follows: Stability in rat liver microsomes assessed as half life. The data set is classed as ADME, Microsome. In a few lines: as §5
The nature of data set [22]: Stability in human plasma assessed as half life. The format is ADME, cell-free. Put shortly: as §5
Data set [23] can be described thus: Drug concentration in plasma (unknown origin) at 2 mg/kg, iv measured after 15 mins. The data set is classed as ADME, organism-based. Put shortly:
as §4

Data set [24] concerns the target T5, Fatty-acid amide hydrolase 1 (Homo sapiens, UniProt O00519).
T5 sequence (O00519 whole entry): T1 sequence (whole entry)
Put plainly: Inhibition of human recombinant MBP-tagged FAAH expressed in Escherichia coli cells using AAMCA as substrate incubated for 15 mins followed by substrate addition and measured after every 20 mins for 4 hrs by fluorescence based assay. In a few lines: as §2

Active and inactive are the calls of the source. Some results are limits rather than exact numbers.

Cannabinoid receptor 2 (Homo sapiens), sequence (P34972 whole entry): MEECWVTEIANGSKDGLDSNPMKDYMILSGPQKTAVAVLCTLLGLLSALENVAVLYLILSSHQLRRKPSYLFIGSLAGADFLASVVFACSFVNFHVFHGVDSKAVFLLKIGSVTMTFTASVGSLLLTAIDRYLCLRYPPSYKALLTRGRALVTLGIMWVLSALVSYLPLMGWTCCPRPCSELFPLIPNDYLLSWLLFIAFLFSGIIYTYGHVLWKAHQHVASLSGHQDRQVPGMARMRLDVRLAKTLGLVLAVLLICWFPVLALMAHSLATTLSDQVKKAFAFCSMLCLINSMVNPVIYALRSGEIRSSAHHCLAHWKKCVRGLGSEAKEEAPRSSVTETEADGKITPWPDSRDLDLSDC
Cannabinoid receptor 2 (Mus musculus), sequence (P47936 whole entry): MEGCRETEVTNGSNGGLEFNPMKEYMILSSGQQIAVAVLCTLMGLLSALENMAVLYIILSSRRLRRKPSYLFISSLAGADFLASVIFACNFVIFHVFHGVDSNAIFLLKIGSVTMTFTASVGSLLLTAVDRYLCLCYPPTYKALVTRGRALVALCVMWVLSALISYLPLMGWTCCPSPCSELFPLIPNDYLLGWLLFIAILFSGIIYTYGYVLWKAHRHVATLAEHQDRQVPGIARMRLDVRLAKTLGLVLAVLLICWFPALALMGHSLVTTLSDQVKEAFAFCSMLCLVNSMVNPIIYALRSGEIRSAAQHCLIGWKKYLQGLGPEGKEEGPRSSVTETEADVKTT

Regarding `O=C(Oc1cccc(N2CCS(=O)(=O)CC2)c1)N1C[C@@H]2C[C@H]1CN2c1ccc(F)cc1`, the inhibition – broadly, the change of the read-out against control, counted positive when it falls – in data set [1] came to 67%. Moreover, the IC50 (in general, the midpoint of a concentration-inhibition curve) is greater than 1000 nM in data set [2] and 341 nM in [7]. Moreover, the Ratio IC50 in data set [3], in [8], in data set [9] and in data set [11] was greater than 1000 throughout. Further, the outcome in [4], in [5], in [6] and in data set [10] was inactive.

As for `C[C@H]1CN(c2ccccc2)CCN1C(=O)Oc1cccc(N2CCS(=O)(=O)CC2)c1`, the inhibition entry in data set [1] and in [12] was “inactive” each time. The result in [4], in [5], in data set [6] and in data set [10] was inactive.

Consider `O=C(Oc1cccc(N2CCS(=O)(=O)CC2)c1)N1CCC(c2ccc(F)cc2)CC1`, for which the concentration at 0.25 h in data set [13] turned out to be 1230 ng/mL; in data set [23], 474 ng/mL. Besides, the IC50 in data set [2] is greater than 1000 nM; in data set [7], 2.3 nM; in [24], 10 nM. In addition, the half-life – broadly, the time needed for the level to fall by half in the phase considered – was greater than 60 min in data set [14]; greater than 60 min in data set [15]; greater than 60 min in [16]; greater than 60 min in data set [17]; greater than 60 min in data set [18]; 15 to 25 min in data set [19]. Besides, the half-life in data set [20] was 15 to 25 min; in [21], 15 to 25 min; in data set [22], greater than 60 min. Also, the Ratio IC50 in [3], in data set [8], in [9] and in [11] was greater than 1000 in each case. In addition, the result in [4], in data set [5], in data set [6] and in data set [10] was inactive.

As to `COc1ccc(N2CCN(C(=O)Oc3cccc(N4CCS(=O)(=O)CC4)c3)[C@@H](C(C)C)C2)cc1`, the inhibition result in [1] and in [12] was “inactive” each time. In addition, the result in [4], in data set [5], in [6] and in data set [10] was inactive.

Take `C[C@@H]1CN(C(=O)Oc2cccc(N3CCS(=O)(=O)CC3)c2)[C@@H](C)CN1c1ccc(F)cc1`: in data set [12], the inhibition was determined as 35%. Also, the outcome in data set [4], in [5], in data set [6] and in data set [10] was inactive.

For `O=C(Oc1cccc(N2CCS(=O)(=O)CC2)c1)N1CCC2(CC1)COC2`, the inhibition entry in [1] and in data set [12] was “inactive” in each case. Also, in data set [2], the 50% inhibitory concentration (IC50) was greater than 1000 nM. In addition, the Ratio IC50 in data set [3], in [8], in data set [9] and in data set [11] was greater than 1000 in each case. Also, the outcome in data set [4], in [5], in data set [6] and in data set [10] was inactive.

Consider `O=C(Oc1cccc(N2CCS(=O)(=O)CC2)c1)N1CCN(c2ccc(F)cc2)CC12CC2`, for which the inhibition in data set [12] stood at 54%. Besides, the result in data set [4], in [5], in [6] and in [10] was inactive.

On to `O=C(Oc1cccc(N2CCS(=O)(=O)CC2)c1)N1CCN(c2ccnnc2)CC1`, for which the inhibition entry in [1] and in data set [12] was “inactive” each time. The IC50 in [2] was greater than 1000 nM. Further, the Ratio IC50 in data set [3], in data set [8], in data set [9] and in [11] was greater than 1000 each time. Further, the result in [4], in [5], in data set [6] and in [10] was inactive.

Consider `COc1ccc(N2CCN(C(=O)Oc3cccc(N4CCOCC4)c3)[C@H](C)C2)cc1`, for which the concentration for half-maximal inhibition (IC50) in data set [2] is greater than 1000 nM; in [7], 5.2 nM; in [24] it was 4.1 nM. Further, the half-life in [14] was greater than 60 min; in data set [15], greater than 60 min; in data set [16] it was greater than 60 min; in data set [17], greater than 60 min; in data set [18] it was greater than 60 min; in data set [19], 15 to 25 min. Moreover, the half-life in [20] is 15 to 25 min; in data set [21], 15 to 25 min; in data set [22], greater than 60 min. Also, the Ratio IC50 in data set [3], in data set [8], in data set [9] and in data set [11] was greater than 1000 throughout. In addition, the result in data set [4], in data set [5], in data set [6] and in data set [10] was inactive.

These data come from ChEMBL document CHEMBL4359929, “Piperidine and piperazine inhibitors of fatty acid amide hydrolase targeting excitotoxic pathology” (Bioorg Med Chem, 2019).
